Test results taken from ChEMBL document CHEMBL5032502, “Syntheses, Biological Evaluations, and Mechanistic Studies of Benzo[c][1,2,5]oxadiazole Derivatives as Potent PD-L1 Inhibitors with In Vivo Antitumor Activity” (J Med Chem, 2021).
Activity calls are given as the source filed them. The rule behind the calls is not given here.

Tests used:
[1] = Tmax in C57BL/6 mouse at 2 mg/kg, iv measured upto 24 hrs by LC-MS analysis; type: ADME, organism-based; conditions: in vivo
Procedure, shortened: (§1)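 Male Sprague-Dawley rats or C57BL/6 mice fasted 12 h before dosing, given oral (po) or intravenous (iv) doses. Plasma levels measured by LC-MS. Parameters reported as mean ± SEM, n = 3.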

[2] = Tmax in C57BL/6 mouse at 10 mg/kg, po measured upto 24 hrs by LC-MS analysis; type: ADME, organism-based; conditions: in vivo; procedure, shortened: as §1
[3] = Toxicity in C57BL/6 mouse assessed as effect on BUN level at 2000 mg/kg, po observed for 30 days; type: organism-based; conditions: in vivo, 720 h, time 30 day
[4] = tested on: MC-38; experiment: Antitumor activity against mouse MC38 cells implanted in C57BL/6 mouse assessed as tumor growth inhibition at 300 mg/kg, po measured after 14 days; type: functional; conditions: MC-38, po, 336 h, time 14 day, read-out: TGI
[5] = Toxicity in C57BL/6 mouse assessed as effect on creatinine kinase level at 2000 mg/kg, po observed for 30 days; type: organism-based; conditions: in vivo, 720 h, time 30 day
[6] = AUC (0 to t) in Sprague-Dawley rat at 9 mg/kg, iv measured upto 24 hrs by LC-MS analysis; type: ADME, organism-based; set-up: route intravenous, dose 9 mg/kg, time <=24; conditions: in vivo
Procedure, shortened: (§2)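 Male animals fasted 12 h before dosing. Plasma levels measured by LC-MS, with the prodrug quantified as the parent acid. Mean ± SEM, n = 3.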

[7] = tested on: MC-38; experiment: Antitumor activity against mouse MC38 cells xenografted in C57BL/6 mouse assessed as reduction in macrophages at 25 mg/kg, po by flow cytometry analysis; type: functional, organism-based
Procedure, shortened: (§3)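 Tumours taken from PD-L1-humanized mice carrying MC38-hPD-L1 tumours and dosed orally at 5 or 25 mg/kg daily. Tissue digested to single cells, red cells lysed with ACK buffer, Fc blocked. Surface stain 60 min for CD45, CD3, CD4, CD8, CD335, CD11b, Ly6G, Ly6C and F4/80, with a viability dye. Intracellular FOXP3 stain after permeabilization. Mean ± SEM, n = 7−8, one-way ANOVA.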

[8] = tested on: B16-F10; experiment: Antitumor activity against mouse B16-F10 cells implanted in C57BL/6 mouse assessed as tumor growth inhibition at 15 mg/kg, po measured after 18 days; type: functional; conditions: 432 h, time 18 day, read-out: TGI
Procedure, shortened: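 Female C57BL/6J mice, 8 weeks old, injected dorsally with 1 × 10⁶ B16-F10 cells in PBS. Daily oral gavage started the same day (day 1), in 0.5% CMC-Na vehicle. Tumour size and body weight recorded daily, volume = 0.5 × L × W². Sacrifice on day 18, tumours excised and weighed. TGI = (1 − Vt/Vv) × 100.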

[9] = Tmax in Sprague-Dawley rat at 45 mg/kg, po measured upto 24 hrs by LC-MS analysis; type: ADME, organism-based; conditions: in vivo; procedure, shortened: as §1
[10] = Cmax in Sprague-Dawley rat at 45 mg/kg, po measured upto 24 hrs by LC-MS analysis; type: ADME, organism-based; set-up: route oral, dose 45 mg/kg, time <=24; conditions: in vivo; procedure, shortened: as §2
[11] = Clearance in C57BL/6 mouse at 2 mg/kg, iv measured upto 24 hrs by LC-MS analysis; type: ADME, organism-based; conditions: in vivo; procedure, shortened: as §2
[12] = Subacute toxicity in C57BL/6 mouse assessed as organ weight change po observed for 30 days; conditions: in vivo, 720 h
[13] = Clearance in Sprague-Dawley rat at 9 mg/kg, iv measured upto 24 hrs by LC-MS analysis; type: ADME, organism-based; conditions: in vivo; procedure, shortened: as §2
[14] = Half life in C57BL/6 mouse at 10 mg/kg, po measured upto 24 hrs by LC-MS analysis; type: ADME, organism-based; conditions: in vivo; procedure, shortened: as §2
[15] = Half life in Sprague-Dawley rat at 45 mg/kg, po measured upto 24 hrs by LC-MS analysis; type: ADME, organism-based; conditions: in vivo; procedure, shortened: as §2
[16] = Toxicity in C57BL/6 mouse assessed as body weight loss at 2000 mg/kg, po observed for 30 days; conditions: in vivo, 720 h
[17] = tested on: MC-38; experiment: Antitumor activity against mouse MC38 cells xenografted in C57BL/6 mouse assessed as increase in ratio of CD8 positive T cells to CD4 positive T cells at 25 mg/kg, po by flow cytometry analysis; type: functional, organism-based; procedure, shortened: as §3
[18] = tested on: MC-38; experiment: Antitumor activity against mouse MC38 cells xenografted in C57BL/6 mouse assessed as increase in CD3 positive T cells at 25 mg/kg, po by flow cytometry analysis; type: functional, organism-based; procedure, shortened: as §3
[19] = Acute toxicity in C57BL/6 mouse assessed as mortality at 2000 mg/kg, po observed for 30 days; type: organism-based; conditions: in vivo, 720 h, time 30 day
Procedure, shortened: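 Healthy C57BL/6 mice got a single oral 2000 mg/kg dose. Mortality and body weight were then recorded over a 30-day observation period.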

[20] = target: Programmed cell death protein 1/Programmed cell death 1 ligand 1 (Homo sapiens, UniProt Q9NZQ7); experiment: Inhibition of human PD-1/PD-L1 interaction assessed as blockade activity incubated for 15 mins by HTRF assay; type: protein-complex assay
Chain of Programmed cell death protein 1/Programmed cell death 1 ligand 1 (Q15116 whole entry): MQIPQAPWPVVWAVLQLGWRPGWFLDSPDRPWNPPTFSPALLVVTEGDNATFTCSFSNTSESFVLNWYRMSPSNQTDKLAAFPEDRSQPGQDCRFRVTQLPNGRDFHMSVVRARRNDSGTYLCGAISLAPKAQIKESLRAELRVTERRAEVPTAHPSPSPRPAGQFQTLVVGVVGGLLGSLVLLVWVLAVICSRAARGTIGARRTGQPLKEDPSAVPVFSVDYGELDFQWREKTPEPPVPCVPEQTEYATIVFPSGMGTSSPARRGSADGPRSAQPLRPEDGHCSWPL
Chain of Programmed cell death protein 1/Programmed cell death 1 ligand 1 (Q9NZQ7 whole entry): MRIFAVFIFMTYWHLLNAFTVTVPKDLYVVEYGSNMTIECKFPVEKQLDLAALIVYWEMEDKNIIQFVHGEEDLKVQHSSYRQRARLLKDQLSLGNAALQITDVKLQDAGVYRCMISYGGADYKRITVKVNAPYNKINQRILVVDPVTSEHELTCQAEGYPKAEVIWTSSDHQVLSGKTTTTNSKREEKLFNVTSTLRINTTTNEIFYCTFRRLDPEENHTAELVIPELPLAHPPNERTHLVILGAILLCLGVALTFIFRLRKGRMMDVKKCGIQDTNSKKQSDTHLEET
Procedure, shortened: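 Tag1-PD-L1 and Tag2-PD-1 proteins preincubated with compound (0.1 nM to 10 μM, triplicate) 15 min at room temperature, then anti-Tag1-Eu³⁺/anti-Tag2-XL665 added for 2 h at room temperature. Excitation 337 nm, emission 665 and […]. Signal taken as 665/615 ratio ×10 000; IC50 fitted from inhibition rates.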

[21] = tested on: MC-38; experiment: Antitumor activity against mouse MC38 cells xenografted in C57BL/6 mouse assessed as reduction in mMDSC cells at 25 mg/kg, po by flow cytometry analysis; type: functional, organism-based; procedure, shortened: as §3
[22] = Toxicity in C57BL/6 mouse assessed as effect on ALT level at 2000 mg/kg, po observed for 30 days; type: organism-based; conditions: in vivo, 720 h, time 30 day
[23] = Tmax in Sprague-Dawley rat at 9 mg/kg, iv measured upto 24 hrs by LC-MS analysis; type: ADME, organism-based; conditions: in vivo; procedure, shortened: as §1
[24] = Half life in C57BL/6 mouse at 2 mg/kg, iv measured upto 24 hrs by LC-MS analysis; type: ADME, organism-based; conditions: in vivo; procedure, shortened: as §2
[25] = tested on: MC-38; experiment: Antitumor activity against mouse MC38 cells xenografted in C57BL/6 mouse assessed as increase in NK cells at 25 mg/kg, po by flow cytometry analysis; type: functional, organism-based; procedure, shortened: as §3
[26] = Cmax in C57BL/6 mouse at 2 mg/kg, iv measured upto 24 hrs by LC-MS analysis; type: ADME, organism-based; set-up: route intravenous, dose 2 mg/kg, time <=24; conditions: in vivo; procedure, shortened: as §2
[27] = tested on: MC-38; experiment: Antitumor activity against PD-L1 humanized mouse MC38 cells implanted in PD-L1 humanized C57BL/6 mouse assessed as tumor growth inhibition at 25 mg/kg, po measured after 30 days; type: functional; conditions: MC-38, po, 720 h, time 30 day, read-out: TGI
Procedure, shortened: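 PD-L1-humanized C57BL/6 mice given 1 × 10⁶ MC38-hPD-L1(Tg)-mPDL1(KO) cells in the right flank. Once tumours reached 50 mm³, randomized into three groups: CMC-Na vehicle, 25 or 50 mg/kg by daily oral gavage for 30 days. TGI from mean tumour volume of treated versus vehicle groups. n = 6.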

[28] = tested on: MC-38; experiment: Antitumor activity against mouse MC38 cells xenografted in C57BL/6 mouse assessed as change in regulatory T cells at 25 mg/kg, po by flow cytometry analysis; type: functional, organism-based; procedure, shortened: as §3
[29] = AUC (0 to t) in C57BL/6 mouse at 2 mg/kg, iv measured upto 24 hrs by LC-MS analysis; type: ADME, organism-based; set-up: route intravenous, dose 2 mg/kg, time <=24; conditions: in vivo; procedure, shortened: as §2
[30] = AUC (0 to t) in C57BL/6 mouse at 10 mg/kg, po measured upto 24 hrs by LC-MS analysis; type: ADME, organism-based; set-up: route oral, dose 10 mg/kg, time <=24; conditions: in vivo; procedure, shortened: as §2

## CCOC(=O)[C@@H](CO)NCc1cc(Cl)c(OCc2cccc(-c3ccccc3)c2Br)cc1OCc1ccc2nonc2c1.Cl
[1]
  Tmax: 4.8 min
[2]
  Tmax: 1 h
[3]
  Activity: Non-Toxic
[4]
  inhibition in vivo at 300 mg/kg: 36.5%
[5]
  Activity: Non-Toxic
[6]
  AUC(0-t) at 24 h: 6280 ng·h/mL
[7]
  Activity: Active
[8]
  inhibition in vivo at 15 mg/kg: 45.8%
[9]
  Tmax: 4 h
[10]
  Cmax: 488 ng/mL
[11]
  clearance: 28.7 mL/min/kg
[12]
  Activity: Non-Toxic
[13]
  clearance: 23.8 mL/min/kg
[14]
  half-life: 1.55 h
[15]
  half-life: 3.43 h
[16]
  Activity: Non-Toxic
[17]
  Activity: Active
[18]
  Activity: Active
[19]
  Activity: Non-Toxic
[20]
  IC50: 426 nM
[21]
  Activity: Active
[22]
  Activity: Non-Toxic
[23]
  Tmax: 4.8 min
[24]
  half-life: 2.05 h
[25]
  Activity: Active
[26]
  Cmax: 2820 ng/mL
[27]
  inhibition in vivo at 25 mg/kg: 44.2%
[28]
  Activity: inactive
[29]
  AUC(0-t) at 24 h: 1150 ng·h/mL
[30]
  AUC(0-t) at 24 h: 444 ng·h/mL
